This is an account of results in paper PMC7221417 (European journal of medicinal chemistry, 2020).

One data set is described as follows: Stability in DMSO. The data set is classed as physicochemical. The note with it: for free anastrozole observed in DMSO (1H NMR): 2 mM, 15 min.
The nature of data set [1]: Qualitative solubility in water and organic solvents. It is filed as physicochemical.
Data set [2] relates to MCF12A cells (non-cancerous breast). In words: Sulforhodamine B. The data set is classed as cell-based, human.
Data set [3] deals with H295R cells (adrenocortical carcinoma). In words: Sulforhodamine B. The data set is classed as cell-based, human.
Data set [4] addresses T1, aromatase (CYP19) in H295R cells (Homo sapiens, UniProt P11511).
T1 sequence (P11511 1-503): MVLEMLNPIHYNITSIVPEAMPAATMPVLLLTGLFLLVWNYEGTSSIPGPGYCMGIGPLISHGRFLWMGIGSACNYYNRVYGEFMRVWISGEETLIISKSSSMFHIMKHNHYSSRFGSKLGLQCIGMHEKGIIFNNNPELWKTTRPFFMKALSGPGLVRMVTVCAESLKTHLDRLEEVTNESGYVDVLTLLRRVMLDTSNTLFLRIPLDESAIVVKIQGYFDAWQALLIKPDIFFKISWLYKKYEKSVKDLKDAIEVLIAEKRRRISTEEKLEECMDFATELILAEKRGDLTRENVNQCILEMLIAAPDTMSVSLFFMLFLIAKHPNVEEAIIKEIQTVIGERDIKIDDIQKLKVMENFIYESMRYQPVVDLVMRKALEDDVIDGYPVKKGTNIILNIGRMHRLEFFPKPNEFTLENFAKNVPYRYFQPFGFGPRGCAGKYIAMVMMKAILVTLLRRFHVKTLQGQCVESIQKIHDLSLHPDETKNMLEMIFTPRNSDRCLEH
In words: Tritiated water-release assay of aromatase activity in H295R cells. The data set is classed as cell-based. The procedure, abridged:
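H295R cells were seeded at 100,000/well in DMEM/F-12 with Nu Serum and ITS for 24 h, then washed with PBS. They were incubated 1.5 h at 37 °C, 5% CO2, in phenol red-free DMEM/F-12 with 54nM 1β-3H-androstenedione plus test compound at 0.1, 1, 10, 100 nM. Released tritiated water was counted by liquid scintillation. Controls were cell-free blanks and 0.1% DMSO. Data are mean ± SD.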

Data set [5] has as its system MCF7 cells (ER+ breast cancer). In words: Sulforhodamine B. The data set is classed as cell-based, human. The note with it: for Selectivity index (SI): IC50 (MCF12A) / IC50 (MCF7).
Data set [6] deals with MDA-MB-231 cells (ER- / triple negative breast cancer). In words: Sulforhodamine B. It is filed as cell-based, human. The note with it: for Selectivity index (SI): IC50 (MCF12A) / IC50 (MDA-MB-231).
In data set [7] the test system is T47D cells (ER+ breast cancer). In words: Sulforhodamine B. It is filed as cell-based, human. The note with it: for IC50: T47D.
Data set [8] has as its system zebrafish (Danio rerio) embryos. The note with it: concentrations far less than its IC50 value in human cancer cells; cited from earlier work.
For data set [9] the test system is unchanged. In words: Zebrafish embryo toxicity assay. It is filed as in vivo. The note with it: 0.1, 0.5, 1 μM; 24-96 hpf; vs untreated control. The procedure, abridged: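 Wild-type Danio rerio embryos were raised at 28.5 °C. From the 2- or 4-cell stage they were exposed in 5 mL fish medium to test compound at 0.1, 0.5, 1 μM (0.5% DMSO final). Medium was refreshed at 48 h. Mortality, gross morphology and hatching were scored by stereomicroscope every 24 h to 96 hpf, against an untreated control. Triplicates, 60 embryos per treatment from three crosses; mean ± SD.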

Data set [10] can be described thus: Stability in cell culture medium/DMSO. The data set is classed as physicochemical. The note with it: 10 μM, full DMEM/F12 medium (max 0.1% DMSO), 37 °C, 1.5 h, HPLC. The procedure, abridged:
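Test compound at 10 μM in DMEM/F12 (0.1% DMSO, from DMSO stock) was held 1.5 h at 37 °C. Released ligand was extracted into diethyl ether, then cleaned on silica with acetone. The residue was redissolved in acetone with 100 μM hydrocortisone as external standard. It was run on C18 UHPLC with a 13 min water/acetonitrile gradient at 2 mL/min, with UV detection, and quantified against standard curves. Three replicates.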

Data set [11] in a line: Solubility in culture medium/DMSO and water/DMSO by UV-Vis. The data set is classed as physicochemical. The gist of the method:
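Test compound in phenol red-free DMEM-F12 (0.1% DMSO) at 0.01, 0.1, 1, 5, 10, 20 μM, and in water (max 0.5% DMSO) at 1, 5, 10, 15 μM. Each solution was passed through a 0.2 μm syringe filter, then absorbance at 350–370 nm was read on a plate reader. A linear concentration–absorbance relationship was taken to indicate solubility.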

[12] abbreviates: MCF12A (non-cancerous), 48 h exposure, SRB assay.
[13] abbreviates: H295R, 48 h exposure, SRB assay.
Where [14] appears, read: MDA-MB-231, 48 h exposure, SRB assay.

`C1=CCCC=CCC1.CC(C)(C#N)c1cc(Cn2cncn2)cc(C(C)(C)C#N)c1.CC(C)(C#N)c1cc(Cn2cncn2)cc(C(C)(C)C#N)c1.[Cl-].[Cl-].[Ru+2]` [Complex 1, RuCOD(ATZ)2Cl2]: the “free anastrozole observed in DMSO (1H NMR)” value in “Stability in DMSO” was 25%.

On to `CC(C)(C#N)c1cc(Cn2cncn2)cc(C(C)(C)C#N)c1.CS(C)=O.[Cl-].[Cl-].[Cl-].[Cl-].[Na+].[Ru+3]` [Complex 3, Na[trans-RuCl4ATZ(DMSO)]], for which the “solubility in water (qualitative)” value in [1] is on record as “soluble in water”.

Take `CC(C)(C#N)c1cc(Cn2cncn2)cc(C(C)(C)C#N)c1` [anastrozole, reference compound]: the IC50 in [2] (Homo sapiens, MCF-12A, 48 h) is above 100 µM; in data set [3] (Homo sapiens, NCI-H295R, 48 h) it was above 100 µM; in [5] (Homo sapiens, MCF7, 48 h), above 100 µM; in data set [6] (Homo sapiens, MDA-MB-231, 48 h), above 100 µM; in data set [7] (Homo sapiens, 48 h), above 100 µM. In addition, the inhibition at 0.01 µM in data set [4] (NCI-H295R, read-out: inhibition of aromatase activity) was around 50%.

For `N.N.[Cl][Pt][Cl]` [cisplatin], the IC50 in [2] (setting [12]) is 42.7 µM; in data set [3] (setting [13]), 86.5 µM; in [5] (MCF7, 48 h exposure, SRB assay), 20.1 µM; in [6] (setting [14]), 32.4 µM; in data set [7] (48 h exposure, SRB assay), above 150 µM. Besides, the “hatching rate of zebrafish embryos” value in [8] was “significant inhibition of hatching rate”. In addition, the “Selectivity index (SI)” value in data set [5] was determined as 2.12; in data set [6], 1.32.

Consider RuCp(PPh3)2(ATZ)BF4 [Complex 2], for which the IC50 is 0.58 µM in data set [2] (setting [12]); 0.63 µM in data set [3] (setting [13]); 0.5 µM in [5] (MCF7, 48 h exposure, SRB assay); 0.39 µM in data set [6] (setting [14]); 0.32 µM in data set [7] (48 h exposure, SRB assay). For the same compound, the “hatching delay of zebrafish embryos” value in [9] is “no apparent”. Also, the “mortality of zebrafish embryos” value in data set [9] is recorded as “no apparent”. Also, in [9], the “phenotype changes of zebrafish embryos” value is recorded as “no apparent”. The “Selectivity index (SI)” value in data set [3] (IC50 (MCF12A) / IC50 (H295R)) worked out at 0.92; in data set [5], 1.16; in [6], 1.49; in data set [7] (IC50 (MCF12A) / IC50 (T47D)) it was 1.81. Also, the “aromatase inhibitory activity at higher concentrations” value in data set [4] (above 10 nM (tested up to 100 nM), 1.5 h, H295R cells) was “slight aromatase inhibitory activity”. Besides, in data set [4] (up to 10 nM, 1.5 h, H295R cells), the “inhibition of aromatase activity” value is “No significant inhibition”. Further, the “solubility in organic solvents (qualitative)” value in [1] is “soluble in acetone, alcohols and dimethyl sulfoxide (DMSO)”. Also, in data set [1], the “solubility in water (qualitative)” value is reported as “poorly soluble in water”. In addition, the “free anastrozole observed in DMSO (1H NMR)” value in the data set “Stability in DMSO” was found to be 2%. In the data set “Stability in DMSO” (over 1 h), the “change of UV-Vis absorption spectrum in DMSO” value is “No apparent change”. Besides, the “released anastrozole in culture medium” value in data set [10] is reported as 4%. Also, the “solubility in culture medium” value in [11] (full DMEM/F12 medium (0.1% DMSO)) was at least 20 µM. Also, in data set [11] (water (max 0.5% DMSO)), the solubility in water is at least 15 µM.
